# Assay results reported in PMC11168086 (RSC Advances, 2024).
# Experiments:
# [1] = system: HeLa (cervical cancers) cells; test: MTT antiproliferative assay, HeLa; format: cell-based, human; details: for IC50: Homo sapiens, 72 h
# In short: (§1)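 Cells from ECACC were grown in MEM with 10% FBS, non-essential amino acids and penicillin-streptomycin, at 37 °C and 5% CO2. Cells were seeded at 5000 per well, left overnight, then exposed to test compound 72 h. MTT was added for 4 h, and formazan was dissolved in DMSO (60 min, 37 °C) and read at 545 nm. Compounds giving >50% inhibition at 10 μM were rerun over 0.1–30 μM for IC50. Two independent experiments used five wells each, with cisplatin as positive control.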
# [2] = system: MCF7 (breast cancer) cells; test: MTT antiproliferative assay, MCF7; format: cell-based, human; details: for IC50: Homo sapiens, MCF7, 72 h, MCF-7, MTT, 72 h; for Lipophilic efficiency (LipE = pIC50 – logP): MCF-7
# In short: as §1
# [3] = system: MDA-MB-231 (breast cancer) cells; test: MTT antiproliferative assay, MDA-MB-231; format: cell-based, human; details: for IC50: Homo sapiens, MDA-MB-231, 72 h, MDA-MB-231, MTT, 72 h
# In short: as §1
# [4] = system: A2780 (ovarian cancer) cells; test: MTT antiproliferative assay, A2780; format: cell-based, human; details: for IC50: Homo sapiens, A2780, 72 h; for Lipophilic efficiency (LipE = pIC50 – logP): A2780
# In short: as §1
# [5] = Kinetic aqueous solubility; format: physicochemical; details: PBS buffer, pH 7.4, aqueous buffer, kinetic from dmso stock
# In short: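 10 mM DMSO stocks were diluted into PBS pH 7.4 to a 500 μM target and shaken 2 h at room temperature. Samples were vacuum-filtered, diluted with acetonitrile to prevent precipitation, and scanned by UV-vis over 250–500 nm. Concentration was derived from a 3-point calibration at each compound's λmax.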
# [6] = Intestinal-specific PAMPA; format: in vitro ADME; details: pH 6.5
# In short: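 Donor solutions at nominal 500 μM came from 10 mM DMSO stocks diluted in phosphate donor buffer, pH 6.5. The acceptor buffer held 5% DMSO. The membrane was phosphatidylcholine plus cholesterol in chloroform/dodecane/hexane (5:25:70 v/v). Plates were incubated 4 h at 37 °C, covered. Acceptor UV-vis absorbance was read over 250–500 nm. Pa was calculated by the Wohnsland–Faller equation from acceptor versus equilibrium absorbance at λmax.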
IC50 [1] [µM],IC50 [2] [µM],IC50 [3] [µM],IC50 [4] [µM],solubility kinetic at 2 h [5] [µM],"Papp at 4 h, 500 μM [6] [×10⁻⁶ cm/s]",SMILES,Lipophilic efficiency (LipE = pIC50 – logP) [1],Lipophilic efficiency (LipE = pIC50 – logP) [2],Lipophilic efficiency (LipE = pIC50 – logP) ([3]; MDA-MB-231),Lipophilic efficiency (LipE = pIC50 – logP) [4]
6.3,2,11.7,12.5,82 ± 2.2,1.8 ± 0.5,COc1cccc(CNC[C@@](C)(O)[C@@H]2CC[C@@H](C)C[C@H]2OCc2ccccc2)c1 [Compound 11a],−0.19,0.32,,
2,1.4,1.7,1.3,107 ± 2.6,23.7 ± 3.8,COc1ccc(CNC[C@](O)(COCc2ccc(OC)cc2)[C@@H]2CC[C@@H](C)C[C@H]2OCc2ccc(OC)cc2)cc1 [Compound 52a],−0.57,−0.43,−0.50,−0.40
4.6,4.2,12.8,7.4,270 ± 21,49.2 ± 4,COc1ccccc1CNC[C@@](C)(O)[C@@H]1CC[C@@H](C)C[C@H]1OCc1ccccc1 [Compound 12a],−0.05,−0.01,,−0.26
